# High-throughput results: PubChem, The Scripps Research Institute Molecular Screening Center
# 5HT1E ag – 5-HT1E (human) receptor agonism. CHO 5-HT1E Ga15 NFAT-bla reporter, FRET; 0% DMSO wells, 100% control agonist wells. activation, % at 6 µM. 65,000 tested, 0.69% active. AID 574;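 active = activation above a set limit, the screen-wide mean activation plus 3 SD, cut at about 8.5% in these data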
# S1P1 ag pot – activates or potentiates agonism at human S1P1 receptor; activation, % at 9.5 µM; S1P1 CRE-bla cells, forskolin, beta-lactamase FRET, potentiator mode; S1P1 agonist co-added at EC20, 2 nM; 100% = saturating reference agonist, 0% = basal; P21453; 56,000 tested, 0.57% active;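 active = activation above a cutoff set at the mean activation of all tested compounds plus 3 SD, cut at about 54% in these data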;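 also: forskolin at 4 µM as EC80 and the EC20 agonist is SEW2871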
# 5HT1E antag – 5-HT1E (human) receptor antagonism | P28566 | CHO 5-HT1E Ga15 NFAT-bla reporter, FRET, antagonist | inhibition, % at 6 µM | 65,000 tested, 0.99% active | AID 571;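 active = inhibition above a set limit, the mean inhibition across every tested compound plus 3 SD, cut at about 29% in these data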;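 also: signal is the 460 over 535 nm emission ratio of beta-lactamase substrate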
# S1P3 agonist – activates the human S1P3 receptor | activation, % at 4.5 µM | Q99500 | 60,000 tested, 0.1% active | S1P3 NFAT-BLA reporter cells, agonism, FRET ratio; relative to 1 µM S1P, basal subtracted | AID 373;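 active = activation above the screen-wide mean plus 3 SD, cut at about 4.5% in these data, passing the limit was not always enough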
# Target sequence (Q99500 whole entry, looked up): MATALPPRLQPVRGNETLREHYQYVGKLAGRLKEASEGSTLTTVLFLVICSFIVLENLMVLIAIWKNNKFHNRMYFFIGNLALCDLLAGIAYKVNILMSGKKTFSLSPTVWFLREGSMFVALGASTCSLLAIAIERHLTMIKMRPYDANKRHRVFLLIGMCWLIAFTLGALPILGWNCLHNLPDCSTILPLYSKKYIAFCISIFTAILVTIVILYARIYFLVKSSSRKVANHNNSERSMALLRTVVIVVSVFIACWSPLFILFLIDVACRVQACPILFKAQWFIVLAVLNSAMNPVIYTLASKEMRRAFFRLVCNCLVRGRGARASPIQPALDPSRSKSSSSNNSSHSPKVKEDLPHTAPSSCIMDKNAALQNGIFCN
#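 material = human S1P3 NFAT-BLA reporter CHO cells | schedule = 4 h compound at 37 °C, 2 h substrate at RT | measured by = fluorescent BLA substrate, ex 405 nm, em 460/535 nm ratio | controls = 1 µM S1P reference | replication = primary once, confirmation triplicate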
# 5HT1a ag – 5-HT1a (human) receptor agonism; 65,000 tested, 0.56% active; P08908; CHO 5-HT1a Ga15 NFAT-bla reporter, FRET ratio; 0% basal, 100% maximal reference agonist; AID 567; activation, % at 10 µM;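 active = activation above the screen-wide mean activation plus 3 SD, cut at about 19% in these data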
# 5-HT1A blocker – antagonists of human 5-HT1a serotonin receptor; P08908; CHO 5-HT1a Ga15 NFAT-bla reporter, antagonist mode; inhibition, % at 10 µM; 62,000 tested, 0.68% active; AID 612;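 active = inhibition above the mean of all tested compounds plus 3 SD, cut at about 43% in these data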;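 also: receptor stimulated by 5-CT agonist at 100 nM near EC80; beta-lactamase reporter measured by ratiometric fluorescence of a cleavable substrate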
# A number is an active result; . = inactive; / = no result given. A selection: hits, their analogues and other compounds. The true share with any hit is near 3%.
SMILES,5HT1E ag,S1P1 ag pot,5HT1E antag,S1P3 agonist,5HT1a ag,5-HT1A blocker
Cc1noc(C)c1CSc1nc2ccccc2c(=O)n1-c1ccccc1,.,.,.,.,.,.
O=C(CCNS(=O)(=O)c1cccc2nsnc12)NC1CCN(Cc2ccccc2)CC1,.,/,.,/,.,.
C=CCSC1=C(C#N)C(c2cccc(OC)c2)CC(=O)N1 (centres undefined),.,.,.,.,.,.
CCOC(=O)C1CCN(CC(=O)Nc2c(C(=O)OC)[nH]c3ccc(Cl)cc23)CC1,.,.,29,.,.,.
COc1ccc(S(=O)(=O)N(CC(=O)N2CCOCC2)c2cc(Cl)ccc2OC)cc1OC,.,.,.,.,.,.
CSc1ncccc1C(=O)OCc1ccccc1F,.,.,.,.,73,.
CCOC(=O)c1ccccc1NC(=O)c1cc(S(=O)(=O)N2CCOCC2)ccc1F,.,.,29.4,.,.,.
CN(C)C(=O)CSc1cccc2cccnc12,.,.,39,.,.,.
CC(C)c1nc(SCc2c(F)cccc2Cl)c2c(=O)n(C)c(=O)n(C)c2n1,.,.,.,.,.,.
Cc1ccc2[nH]c(-c3ccccc3)cc(=O)c2c1,.,.,70,.,.,.
CCCCOc1ccc(C2C3CN(C(=O)OCC)CC=C3C(C#N)=C(N)C2(C#N)C#N)cc1OC (centres undefined),.,.,.,.,46,.
Cn1c(=N)c(S(=O)(=O)c2ccccc2)cc2c(=O)n3ccccc3nc21,.,.,.,.,.,.
Cc1nnc(SCC(=O)Nc2sccc2C(N)=O)n1Cc1ccccc1,.,.,.,.,.,.
CC(=O)Nc1ccc(S(=O)(=O)N2CCSC2C(=O)O)cc1 (centres undefined),.,/,.,/,.,.
Cc1cccc(N2CCN(C(=O)C3CCCN(S(=O)(=O)c4cccc5cccnc45)C3)CC2)c1C (centres undefined),18,.,.,.,.,.
COc1ccccc1C(=O)NCCN1CCN(C(=O)c2ccccc2OC)CC1,.,.,.,.,.,.
OCCN(CCO)c1nc(N2CCCCC2)c2nc(N(CCO)CCO)nc(N3CCCCC3)c2n1,.,.,.,.,.,/
Oc1c(I)cc(Cl)c2cccnc12,.,.,.,.,.,/
Cc1cccc(OCC(O)Cn2c(=N)n(CCN3CCCCC3)c3ccccc32)c1 (centres undefined),.,.,.,.,.,68.4
COc1ccc(C(CC(=O)NCCCN2CCOCC2)NS(=O)(=O)c2ccc(C)cc2)cc1 (centres undefined),.,.,.,.,.,.
COc1ccccc1C(=O)NCCC(=O)N1CC(=O)Nc2ccccc21,.,.,.,.,.,.
COC(=O)c1sc2ccccc2c1C(=O)OC,11,.,.,.,.,.
CC(C)(C)NC(=O)CSc1nnc(C2CC2)n1Cc1ccccc1,.,.,.,.,.,.
CCN(CC)c1ccc2c(c1)OC(N)=C(C#N)C2c1cccnc1 (centres undefined),.,.,77,.,.,.
Oc1c(CN2CCN(c3ccccn3)CC2)cc(Cl)c2cccnc12,.,.,54.5,.,.,54.0
SMILES,5HT1E ag,S1P1 ag pot,5HT1E antag,S1P3 agonist,5HT1a ag,5-HT1A blocker
COc1ccc(C2CC(C(F)(F)F)n3nc(C(=O)NCCN4CCOCC4)cc3N2)cc1 (centres undefined),.,.,.,.,36,.
O=C1C2C3C=CC(C3=C3CCCCC3)C2C(=O)N1Cc1ccccc1 (centres undefined),.,.,.,.,.,.
CCOC(=O)C1=C(C)NC(=O)NC1c1ccc2c(c1)OCCO2 (centres undefined),.,.,.,.,.,.
CCn1c(SCC(=O)NC2CCCCC2)nc2c(c1=O)SC(C)C2 (centres undefined),.,.,.,.,.,.
O=C(CCOc1ccccc1)NCC(c1ccco1)N1CCCCC1 (centres undefined),.,.,.,.,.,.
Nc1c(C(=O)NCCN2CCOCC2)c2nc3ccccc3nc2n1-c1ccc2c(c1)OCO2,.,.,.,.,.,.
c1ccc(-c2ccc(-c3nc(-c4ccncc4)no3)cc2)cc1,.,85,.,.,.,.
COc1cc(NC(=O)CN2C(=O)c3ccccc3S2(=O)=O)c(OC)cc1Cl,.,.,.,.,.,.
CCOC(=O)CSc1nc2c(sc(=S)n2Cc2ccco2)c(=O)n1-c1ccccc1,.,/,.,/,.,55.1
CCc1ccc(NC(=O)Cn2c(SC)nc3ccccc32)cc1,54,.,.,.,.,.
N#Cc1nc(-c2ccco2)oc1NCCc1ccccc1,.,.,.,.,.,.
O=C(Cn1c(=O)oc2cc(S(=O)(=O)N3CCc4ccccc43)ccc21)N1CCCCC1,.,.,.,.,.,.
Oc1c(CN2CCCCC2)cc(COCc2ccccc2)c2cccnc12,.,.,48.0,.,.,.
CCSc1ccccc1C(=O)Nc1cc(C)on1,14,/,.,.,.,.
OC1(c2cccc(C(F)(F)F)c2)CCN(c2ncnc3c2[nH]c2ccc(F)cc23)CC1,.,100,35,.,.,.
